≈ marks a conversion by molar mass, not a printed value. Calls of active or inactive are those of the source. The rule behind the calls is not given here.
What was measured:
[1] = Oral bioavailability in Sprague-Dawley rat at 25 mg/kg; type: ADME, organism-based; settings: in vivo
[2] = Plasma protein binding in human plasma; type: ADME, cell-free; settings: read-out: PPB (converted)
Summary of the method: (§1)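 Binding of compound to human, rat or mouse plasma protein, reported as % bound.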

[3] = Plasma protein binding in rat plasma; type: ADME, cell-free; settings: read-out: PPB (converted); summary of the method: as §1
[4] = Metabolic stability in mouse liver microsomes at 60 mins; type: ADME, Microsome; settings: read-out: Stability
CYP1A2 = molecular target: T1, CYP1A2 (Homo sapiens, UniProt P05177); experiment: Inhibition of human CYP1A2 at 10 uM; type: ADME
T1 sequence (P05177 whole entry): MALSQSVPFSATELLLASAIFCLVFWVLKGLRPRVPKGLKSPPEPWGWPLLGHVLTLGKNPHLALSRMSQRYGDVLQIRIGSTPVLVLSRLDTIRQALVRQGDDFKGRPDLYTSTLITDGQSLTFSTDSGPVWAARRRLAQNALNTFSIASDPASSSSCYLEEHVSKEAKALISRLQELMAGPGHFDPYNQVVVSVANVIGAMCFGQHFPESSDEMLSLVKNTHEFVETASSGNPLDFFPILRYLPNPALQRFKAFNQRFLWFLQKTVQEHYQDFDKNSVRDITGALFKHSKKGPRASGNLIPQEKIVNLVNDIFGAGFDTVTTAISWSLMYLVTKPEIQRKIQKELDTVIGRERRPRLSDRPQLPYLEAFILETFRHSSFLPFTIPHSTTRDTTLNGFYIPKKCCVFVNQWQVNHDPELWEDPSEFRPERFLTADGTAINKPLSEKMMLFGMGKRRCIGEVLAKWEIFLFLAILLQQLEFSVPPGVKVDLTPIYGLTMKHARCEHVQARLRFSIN
Summary of the method: (§2)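 Inhibition of CYP isoforms with compound at 10 μM, reported as % inhibition. CYP3A4 run with midazolam or testosterone as substrate.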

Dengue virus = experiment: Antiviral activity against 0.01 MOI DENV infected in human Huh7.5 cells assessed as reduction in viral […] protein level at 0.1 to 100 uM after 2 days by Western blotting; type: functional, organism-based; settings: Huh-7
CYP2C9 = CYP2C9 (Homo sapiens, UniProt P11712); experiment: Inhibition of human CYP2C9 at 10 uM; type: ADME
CYP2C9, sequence (P11712 whole entry, canonical isoform): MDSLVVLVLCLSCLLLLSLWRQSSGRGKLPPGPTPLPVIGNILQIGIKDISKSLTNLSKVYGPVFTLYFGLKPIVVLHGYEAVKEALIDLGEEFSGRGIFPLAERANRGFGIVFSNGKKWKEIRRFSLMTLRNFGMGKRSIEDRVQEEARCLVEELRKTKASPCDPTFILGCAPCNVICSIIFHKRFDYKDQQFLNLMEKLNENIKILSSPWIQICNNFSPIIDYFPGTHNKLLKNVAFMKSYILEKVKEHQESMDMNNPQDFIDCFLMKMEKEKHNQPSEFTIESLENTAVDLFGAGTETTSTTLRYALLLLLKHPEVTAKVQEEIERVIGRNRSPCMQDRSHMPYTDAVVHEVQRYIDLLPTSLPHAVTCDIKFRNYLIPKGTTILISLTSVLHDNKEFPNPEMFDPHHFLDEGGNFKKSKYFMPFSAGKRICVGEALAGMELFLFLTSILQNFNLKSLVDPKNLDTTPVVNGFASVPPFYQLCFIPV
Summary of the method: (§3)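 Inhibition of CYP isoforms by compounds tested at 10 μM, given as percent inhibition; contract in vitro ADME panel.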

[5] = Metabolic stability in rat liver microsomes at 60 mins; type: ADME, Microsome; settings: read-out: Stability
[6] = Cytotoxicity against human Huh7.5 cells assessed as cell viability by DRAQ5 and Sapphire 700 staining; settings: huh-7
dengue virus type 2 = experiment: Antiviral activity against 0.01 MOI DENV-2 NGC infected in BHK cells assessed as reduction in viral titer after 48 hrs; type: functional, organism-based
Summary of the method: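 BHK cells infected with DENV-2 New Guinea C at MOI 0.01 for 1 h. Inoculum removed, then compounds at 0.1–100 μM for 48 h at 37 °C. Supernatants titrated on Vero monolayers as 10-fold dilutions under 0.5% methylcellulose for 3–5 days. Foci detected by 4G2 immunostaining or crystal violet plaques. EC50 from dose–response curves, mean of 3 independent experiments.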

[7] = Metabolic stability in human liver microsomes at 60 mins; type: ADME, Microsome; settings: read-out: Stability
[8] = Aqueous solubility in PBS at pH 7.4; type: physicochemical; settings: buffer
[9] = Cytotoxicity against MDBK cells assessed as cell viability by MTT assay; type: cell-based, Bos taurus; settings: cattle
CYP2C19 = CYP2C19 (Homo sapiens, UniProt P33261); experiment: Inhibition of human CYP2C19 at 10 uM; type: ADME; summary of the method: as §2
CYP2C19, sequence (P33261 whole entry): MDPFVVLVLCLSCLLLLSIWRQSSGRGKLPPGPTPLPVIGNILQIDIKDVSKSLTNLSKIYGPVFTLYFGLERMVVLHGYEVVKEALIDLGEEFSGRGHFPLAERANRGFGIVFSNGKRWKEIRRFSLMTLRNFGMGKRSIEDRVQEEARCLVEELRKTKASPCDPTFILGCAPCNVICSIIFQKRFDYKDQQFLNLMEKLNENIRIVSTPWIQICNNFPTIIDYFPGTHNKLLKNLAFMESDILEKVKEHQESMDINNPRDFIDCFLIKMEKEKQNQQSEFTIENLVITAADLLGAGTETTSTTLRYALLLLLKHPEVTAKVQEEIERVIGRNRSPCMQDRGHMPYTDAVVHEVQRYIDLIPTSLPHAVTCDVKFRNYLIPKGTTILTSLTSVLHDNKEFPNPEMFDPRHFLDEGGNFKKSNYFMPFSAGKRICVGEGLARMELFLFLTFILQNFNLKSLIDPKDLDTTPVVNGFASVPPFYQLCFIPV

[10] = Antiviral activity against 1 MOI BVDV NADL infected in MDBK cells assessed as reduction in viral titer after 22 hrs; type: functional, cell-based, Bovine viral diarrhea virus 1-NADL; settings: Bovine viral diarrhea virus isolates and strains, MDBK, 22 h
Summary of the method: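 MDBK cells (2×10^5) infected 24 h after seeding with BVDV NADL at MOI 1, with 1 h adsorption at 37 °C. Washed, then compounds at 0.1–100 μM. Media harvested 22 h post-infection and plaque-titrated on MDBK under 1% methylcellulose for 3 days. Plaques counted directly or after neutral red staining. EC50 from dose–response curves, mean of 3 independent experiments.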

[11] = Plasma protein binding in mouse plasma; type: ADME, cell-free; settings: read-out: PPB (converted); summary of the method: as §1
[12] = Aqueous solubility in PBS at pH 4; type: physicochemical; settings: buffer
MDBK = experiment: Competitive inhibition of endoplasmic reticulum-resident alpha-glucosidase in MDBK cells infected with 1 MOI BVDV assessed as decrease in viral E2 protein mobility at 0.8 to 100 uM after 24 hrs by Western blotting; type: cell-based; settings: Bos taurus
Summary of the method: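 MDBK cells infected with BVDV at MOI 1 for 1 h, then compounds at 0.8, 4.0, 20 and 100 μM. Cells lysed in Laemmli buffer, run on 12% polyacrylamide gel and transferred to nitrocellulose. BVDV E2 mobility probed with monoclonal WB166 and β-actin detected in parallel. IR-dye secondary antibody, Odyssey imaging.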

CYP3A4 [13] = molecular target: T2, CYP3A4 (Homo sapiens, UniProt P08684); experiment: Inhibition of human CYP3A4 using testosterone as substrate at 10 uM; type: ADME; settings: probe testosterone; summary of the method: as §2
T2 sequence (P08684 whole entry): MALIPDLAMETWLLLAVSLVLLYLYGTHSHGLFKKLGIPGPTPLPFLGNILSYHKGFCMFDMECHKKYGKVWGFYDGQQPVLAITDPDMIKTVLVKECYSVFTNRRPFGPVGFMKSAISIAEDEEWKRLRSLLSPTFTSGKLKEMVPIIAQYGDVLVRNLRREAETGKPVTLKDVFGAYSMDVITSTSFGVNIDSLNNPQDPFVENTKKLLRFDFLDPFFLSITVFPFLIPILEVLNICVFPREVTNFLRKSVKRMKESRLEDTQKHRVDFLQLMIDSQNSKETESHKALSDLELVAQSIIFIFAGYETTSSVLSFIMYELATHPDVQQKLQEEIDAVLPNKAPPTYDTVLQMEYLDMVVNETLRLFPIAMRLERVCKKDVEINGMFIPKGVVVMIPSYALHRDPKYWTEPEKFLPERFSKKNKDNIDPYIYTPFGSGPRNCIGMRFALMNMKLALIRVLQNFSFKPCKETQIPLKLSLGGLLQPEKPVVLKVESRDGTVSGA

CYP3A4 [14] = molecular target: T2, CYP3A4; experiment: Inhibition of human CYP3A4 using midazolam as substrate at 10 uM; type: ADME; settings: probe midazolam; summary of the method: as §2
CYP2D6 = CYP2D6 (Homo sapiens, UniProt P10635); experiment: Inhibition of human CYP2D6 at 10 uM; type: ADME; summary of the method: as §3
CYP2D6, sequence (P10635 whole entry): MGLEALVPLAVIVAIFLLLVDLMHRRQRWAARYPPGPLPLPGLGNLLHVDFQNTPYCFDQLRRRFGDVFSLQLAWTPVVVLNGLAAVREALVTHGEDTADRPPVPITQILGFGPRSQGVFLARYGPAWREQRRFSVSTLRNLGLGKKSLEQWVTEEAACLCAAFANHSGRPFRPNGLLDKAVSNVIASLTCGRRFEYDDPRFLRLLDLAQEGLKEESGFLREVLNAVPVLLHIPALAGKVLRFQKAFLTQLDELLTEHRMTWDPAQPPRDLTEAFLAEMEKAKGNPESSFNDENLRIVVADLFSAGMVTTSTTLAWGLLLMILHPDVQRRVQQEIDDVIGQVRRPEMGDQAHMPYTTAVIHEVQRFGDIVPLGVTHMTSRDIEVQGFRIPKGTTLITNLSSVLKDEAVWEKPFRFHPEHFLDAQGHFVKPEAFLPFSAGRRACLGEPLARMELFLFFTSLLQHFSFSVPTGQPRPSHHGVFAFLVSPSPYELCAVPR

[15] = Cytotoxicity against BHK cells assessed as cell viability by MTT assay; type: cell-based, Mesocricetus auratus; settings: hamster
Rattus norvegicus [16] = experiment: Acute toxicity in Sprague-Dawley rat assessed as occurrence of soft feces at 50 to 100 mg/kg, po measured at 1 to 2 days; type: organism-based; parameters: route oral; settings: in vivo
Summary of the method: (§4)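 Single oral dose (25, 50, 100 or 200 mg/kg, or vehicle) given to 10-week-old male rats, 2 per group. Compound dissolved at 20 mM in PBS with 10% Solutol HS15, shaken 6 h at 37 °C. Animals observed 7 days for clinical signs, body weight and food consumption, then sacrificed on day 8.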

in vivo = settings: Sprague-Dawley, rat, po, 25 mg/kg
Rattus norvegicus [17] = experiment: Volume of distribution in Sprague-Dawley rat at 25 mg/kg, po; type: ADME, organism-based; parameters: dose 25 mg/kg, route oral; settings: in vivo
[18] = Volume of distribution in Sprague-Dawley rat at 5 mg/kg, iv; type: ADME, organism-based; parameters: dose 5 mg/kg, route intravenous; settings: in vivo
Rattus norvegicus [19] = experiment: Acute toxicity in Sprague-Dawley rat assessed as mortality at 25 to 200 mg/kg, po after 7 days; type: organism-based; parameters: dose 25-200 mg/kg, route oral; settings: in vivo, 168 h
[20] = Plasma half life in Sprague-Dawley rat at 5 mg/kg, iv; type: ADME, organism-based; parameters: dose 5 mg/kg, route intravenous
Rattus norvegicus [21] = experiment: Acute toxicity in Sprague-Dawley rat assessed as body weight loss at 25 to 200 mg/kg, po after 7 days; type: organism-based; parameters: dose 25-200 mg/kg, route oral; settings: in vivo, 168 h; summary of the method: as §4
Rattus norvegicus [22] = experiment: Acute toxicity in Sprague-Dawley rat assessed as occurrence of diarrhea at 200 mg/kg, po measured at 1 to 2 days; type: organism-based; parameters: dose 200 mg/kg, route oral; settings: in vivo; summary of the method: as §4

| Compound | fraction unbound [2] | fraction unbound [3] | remaining at 1 h [4] [%] | inhibition at 10 µM (CYP1A2) [%] | Activity (Dengue virus) | inhibition at 10 µM (CYP2C9) [%] | remaining at 1 h [5] [%] | Activity [6] | Activity (dengue virus type 2) | EC50 (dengue virus type 2) [µM] | remaining at 1 h [7] [%] | solubility [8] [µM] | CC50 [9] [µM] | inhibition at 10 µM (CYP2C19) [%] | EC50 [10] [µM] | fraction unbound [11] | solubility [12] [µM] | inhibition (MDBK) | inhibition at 10 µM (CYP3A4 [13]) [%] | inhibition at 10 µM (CYP3A4 [14]) [%] | also measured |
| --- | --- | --- | --- | --- | --- | --- | --- | --- | --- | --- | --- | --- | --- | --- | --- | --- | --- | --- | --- | --- | --- |
| CCC(O)(CC)CCCCCCN1C[C@H](O)[C@@H](O)[C@H](O)[C@H]1CO | 0.67 | 0.7 | 104 | 7.9 | Active | 9.6 | 98 | Non-toxic | Dose-dependent effect | 6.5 | 99 | 315 (≈ 105 µg/mL) | > 500 | 37 | 6.2 | 0.6 | 315 (≈ 105 µg/mL) | Active | 20.5 | 21 | bioavailability [1]: 56%; inhibition at 10 µM (CYP2D6): 1.2%; CC50 [15]: > 500 µM |
| OC[C@@H]1[C@@H](O)[C@H](O)[C@@H](O)CN1CCCCCCOc1cc(F)ccc1F | 0.26 | 0.32 | 91 | 24.4 | Active | 7.1 | 79 | Non-toxic | Dose-dependent effect | 0.4 | 91 | 292 (≈ 110 µg/mL) | > 500 | 1.6 | 0.5 | 0.23 | 296 (≈ 111 µg/mL) | Active | -1.9 | 10.9 | Activity (Rattus norvegicus [16]): Toxic; Tmax (in vivo): 4.2 h; Vd (Rattus norvegicus [17]): 17.2 L/kg; Vd [18]: 3.1 L/kg; Activity (Rattus norvegicus [19]): Non-toxic; half-life [20]: 1.44 h; Activity (Rattus norvegicus [21]): Non-toxic; inhibition at 10 µM (CYP2D6): 11.4%; CC50 [15]: > 500 µM; Activity (Rattus norvegicus [22]): Toxic |

Source: ChEMBL document CHEMBL2163238, “Design, synthesis, and biological evaluation of N-alkylated deoxynojirimycin (DNJ) derivatives for the treatment of dengue virus infection” (J Med Chem, 2012)
